Measurements collected from several papers.
Lines come from different studies, so protocols differ.
CSF1R: Macrophage colony-stimulating factor 1 receptor (CSF1R, Homo sapiens, UniProt P07333)

CC(C)(C)c1cc(C=C(C#N)C#N)cc(Br)c1O
remaining activity (CSF1R; enzyme activity, inhibitor; 0.5 µM): 96.8%

Nc1ncc(-c2nc(N3CCOCC3)nc(N3CCOCC3)n2)c(C(F)F)n1
remaining binding (CSF1R; cell-free assay, competition with immobilised ligand; 10 µM): 14%

Cn1cncc1[C@](O)(COc1ccc(C#N)cc1-c1ccc(OC(F)(F)F)cc1)c1ccc(C#N)cc1
remaining binding (Macrophage colony-stimulating factor 1 receptor, autoinhibited (CSF1R, Homo sapiens, UniProt P07333); cell-free assay, competition with immobilised ligand; 1 µM): 93%

COc1ncccc1-c1cnn2ccc(N3CCN(C(=O)OC(C)C)CC3)nc12
remaining binding (CSF1R; binding, competition with immobilised ligand; 1 µM): 100%

C#Cc1n[nH]c2c(-c3cn([C@@H](C)c4ccccc4)c(=O)[nH]c3=O)cc(F)cc12
inhibition (CSF1R; enzyme activity, inhibitor; 0.1 µM): 4.9%

Cn1cc(-c2cc(F)cc(N3CCn4c(cc5c4CCCC5)C3=O)c2CO)cc(Nc2ccc(N3CCN(C4COC4)CC3)cn2)c1=O
inhibition (CSF1R; enzyme activity, inhibitor; 0.1 µM): 13%

COCc1c(-c2cc3cc(C)cc(OC)c3s2)c2c(N)ncnn2c1CN1CCNC(=O)C1
inhibition (CSF1R; cell-free assay, competition with immobilised ligand; 1 µM): 100%

N#CC1(c2ccccn2)CCN(Cc2cc(C(=O)O)c(=O)n3ccccc23)CC1
remaining binding (CSF1R; cell-free assay, competition with immobilised ligand; 1 µM): 95%

Cn1cc(-c2cccc(N3CCc4c(sc5c4CC(C)(C)C5)C3=O)c2CO)cc(Nc2ccncn2)c1=O
inhibition (CSF1R; enzyme activity, inhibitor; 1 µM): 6%

O=c1[nH]c2ccccc2n1C1CCN(Cc2ccc(-c3[nH]c4cc5ncnc5cc4nc3-c3ccccc3)cc2)CC1
remaining signal (CSF1R; cell-free assay; 0.5 µM): 97%

C#Cc1n[nH]c2c(-c3cn(C(C)c4ccccn4)c(=O)[nH]c3=O)cc(F)cc12 (centres unmarked)
inhibition (CSF1R; enzyme activity, inhibitor; 1 µM): 5.8%
